The record followed here is ChEMBL document CHEMBL1649176, “Contribution of oxidative damage to antimicrobial lethality” (2009).

In test [1] the test system is Escherichia coli. As to the kind of experiment: Bactericidal activity against sodB gene-deficient Escherichia coli K-12 3145 after 2 hrs. The format is functional, organism-based.
Test [2] concerns Escherichia coli. As to the kind of experiment: Bactericidal activity against sodA gene-deficient Escherichia coli K-12 3144 after 2 hrs. The format is functional, organism-based.
Test [3] concerns Escherichia coli. As to the kind of experiment: Bactericidal activity against sodA gene-deficient Escherichia coli K-12 3144 at 0.4 ug/ml. It is filed as functional, organism-based.
The subject of test [4] is Escherichia coli. As to the kind of experiment: Bactericidal activity against sodB gene-deficient Escherichia coli K-12 3145 at 0.4 ug/ml. It is filed as functional, organism-based.
The subject of test [5] is Escherichia coli. As to the kind of experiment: Bactericidal activity against katG gene-deficient Escherichia coli K-12 3157 at 100 times MIC. It is filed as functional, organism-based.
The test system of test [6] is Escherichia coli. As to the kind of experiment: Bactericidal activity against Escherichia coli K-12 BW25113 at 100 times MIC. The format is functional, organism-based.
Test [7] relates to Escherichia coli. As to the kind of experiment: Bactericidal activity against katG,katE gene-deficient Escherichia coli K-12 3201 at 100 times MIC. It is filed as functional, organism-based.
Test [8] relates to Escherichia coli. As to the kind of experiment: Bactericidal activity against ahpC gene-deficient Escherichia coli K-12 3200 at 100 times MIC. It is filed as functional, organism-based.
Test [9] relates to Escherichia coli. As to the kind of experiment: Bactericidal activity against katE gene-deficient Escherichia coli K-12 3202 after 18 hrs. The format is functional. As to conditions: K-12 3202, 18 h.
The subject of test [10] is Escherichia coli. As to the kind of experiment: Bactericidal activity against sodA, sodB gene-deficient Escherichia coli K-12 3156 after 18 hrs. The format is functional. Particulars: K-12 3156, 18 h.
The subject of test [11] is Escherichia coli. As to the kind of experiment: Bactericidal activity against sodB gene-deficient Escherichia coli K-12 3145 after 18 hrs. As to conditions: K-12 3145, 18 h. The format is functional.
The subject of test [12] is Escherichia coli. As to the kind of experiment: Antimicrobial activity against katG,katE gene-deficient Escherichia coli K-12 3201 by broth dilution method. The format is functional. In a few lines: (§1)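 Broth dilution in LB medium, about 10^5 bacteria per 1-ml tube, with drug concentrations rising in 50% increments. Tubes were incubated overnight at 37°C and read visually. MIC was the lowest concentration that prevented visible growth.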
In general terms: In broth dilution the organism is exposed to a series of concentrations in liquid medium.

The test system of test [13] is Escherichia coli. As to the kind of experiment: Bactericidal activity against sodA gene-deficient Escherichia coli K-12 3144 after 18 hrs. It is filed as functional. As to conditions: K-12 3144, 18 h.
Test [14] deals with Escherichia coli. As to the kind of experiment: Bactericidal activity against katG,katE gene-deficient Escherichia coli K-12 3201 after 18 hrs. It is filed as functional. As to conditions: K-12 3201, 18 h.
Test [15] has as its system Escherichia coli. As to the kind of experiment: Antimicrobial activity against ahpC gene-deficient Escherichia coli K-12 3200 by broth dilution method. It is filed as functional. In a few lines:
as §1

For test [16], the system named is Escherichia coli. As to the kind of experiment: Antimicrobial activity against sodA gene-deficient Escherichia coli K-12 3144 by broth dilution method. It is filed as functional. The essentials:
as §1

Test [17] relates to Escherichia coli. As to the kind of experiment: Antimicrobial activity against katE gene-deficient Escherichia coli K-12 3202 by broth dilution method. It is filed as functional. The essentials:
as §1

Test [18] has as its system Escherichia coli. As to the kind of experiment: Antimicrobial activity against sodB gene-deficient Escherichia coli K-12 3145 by broth dilution method. The format is functional. In a few lines: as §1
In test [19] the test system is Escherichia coli. As to the kind of experiment: Antimicrobial activity against Escherichia coli K-12 BW25113 by broth dilution method. The format is functional. In a few lines:
as §1

In test [20] the test system is Escherichia coli. As to the kind of experiment: Bactericidal activity against Escherichia coli K-12 BW25113 after 18 hrs. The format is functional. Particulars: K-12 BW25113, 18 h.
Test [21] relates to Escherichia coli. As to the kind of experiment: Antimicrobial activity against sodB gene-deficient Escherichia coli K-12 DKsodB by broth dilution method. It is filed as functional. In a few lines:
as §1

For test [22], the system named is Escherichia coli. As to the kind of experiment: Bactericidal activity against ahpC gene-deficient Escherichia coli K-12 3200 after 18 hrs. It is filed as functional. Particulars: K-12 3200, 18 h.
The test system of test [23] is Escherichia coli. As to the kind of experiment: Bactericidal activity against sodB gene-deficient Escherichia coli K-12 DK after 18 hrs. It is filed as functional.
For test [24], the system named is Escherichia coli. As to the kind of experiment: Antimicrobial activity against katG gene-deficient Escherichia coli K-12 3157 by broth dilution method. It is filed as functional. The essentials: as §1
Test [25] has as its system Escherichia coli. As to the kind of experiment: Bactericidal activity against katG gene-deficient Escherichia coli K-12 3157 after 18 hrs. Particulars: K-12 3157, 18 h. It is filed as functional.
For test [26], the system named is Escherichia coli. As to the kind of experiment: Antimicrobial activity against sodA, sodB gene-deficient Escherichia coli K-12 3156 by broth dilution method. It is filed as functional. In a few lines:
as §1

The test system of test [27] is Escherichia coli. As to the kind of experiment: Bactericidal activity against sodA, sodB gene-deficient Escherichia coli K-12 3156 at 0.4 ug/ml relative to wild-type. The format is functional.
The subject of test [28] is Escherichia coli. As to the kind of experiment: Bactericidal activity against sodB gene-deficient Escherichia coli K-12 DKsodB after 2 hrs. The format is functional, organism-based.
Test [29] relates to Escherichia coli. As to the kind of experiment: Bactericidal activity against katG gene-deficient Escherichia coli K-12 3157 at 10 times MIC relative to wild-type. The format is functional.
In test [30] the test system is Escherichia coli. As to the kind of experiment: Bactericidal activity against katG,katE gene-deficient Escherichia coli K-12 3201 at 10 times MIC relative to wild-type. The format is functional.
In test [31] the test system is Escherichia coli. As to the kind of experiment: Bactericidal activity against katG gene-deficient Escherichia coli K-12 3157 after 2 hrs relative to wild-type. It is filed as functional.
For test [32], the system named is Escherichia coli. As to the kind of experiment: Bactericidal activity against katG gene-deficient Escherichia coli K-12 3157 at 10 times MIC pretreated with 250 uM bipyridyl relative to wild-type. The format is functional.
Test [33] concerns Escherichia coli. As to the kind of experiment: Bactericidal activity against katG gene-deficient Escherichia coli K-12 3157 after 2 hrs pretreated with 100 mM thiourea relative to wild-type. It is filed as functional.
Test [34] concerns Escherichia coli. As to the kind of experiment: Bactericidal activity against sodB gene-deficient Escherichia coli K-12 DKsodB at 0.4 ug/ml. The format is functional, organism-based.
In test [35] the test system is Escherichia coli. As to the kind of experiment: Bactericidal activity against katG gene-deficient Escherichia coli K-12 3157 at 10 times MIC pretreated with 100 mM thiourea relative to wild-type. It is filed as functional.
Test [36] concerns Escherichia coli. As to the kind of experiment: Bactericidal activity against sodA, sodB gene-deficient Escherichia coli K-12 3156 after 2 hrs relative to wild-type. The format is functional.
Test [37] deals with Escherichia coli. As to the kind of experiment: Bactericidal activity against katG gene-deficient Escherichia coli K-12 3157 after 2 hrs pretreated with 250 uM bipyridyl relative to wild-type. It is filed as functional.
Test [38] has as its system Escherichia coli. As to the kind of experiment: Bactericidal activity against katG,katE gene-deficient Escherichia coli K-12 3201 after 2 hrs relative to wild-type. The format is functional.

Converted amounts (≈) assume the structure as drawn. The source made the active and inactive calls.

On to `CCn1cc(C(=O)O)c(=O)c2cc3c(cc21)OCO3`, for which the result in test [1], in test [2], in test [3] and in [4] was Active.
Turning to `O=C(N[C@H](CO)[C@H](O)c1ccc([N+](=O)[O-])cc1)C(Cl)Cl`, the outcome in test [5], in [6], in test [7] and in [8] was inactive.
As for `O=C(O)c1cn(C2CC2)c2cc(N3CCNCC3)c(F)cc2c1=O`, the result in [1], in test [2], in test [3] and in test [4] was Active.
As to `CC1(C)S[C@@H]2[C@H](NC(=O)[C@H](N)c3ccccc3)C(=O)N2[C@H]1C(=O)O` [AMPICILLIN], the MBC (commonly the smallest concentration meeting the test's criterion for killing) in test [9] is 80 µg/mL (≈ 229 µM); in [10], 20 µg/mL (≈ 57.2 µM); in [11] it was 80 µg/mL (≈ 229 µM); in test [13] it was 80 µg/mL (≈ 229 µM); in [14], 80 µg/mL (≈ 229 µM); in [20], 80 µg/mL (≈ 229 µM). In addition, the MBC in test [22] was 40 µg/mL (≈ 114 µM); in test [23], 80 µg/mL (≈ 229 µM); in test [25] it was 80 µg/mL (≈ 229 µM). For the same compound, the MIC (as a rule, the smallest concentration in the dilution series that meets the test's criterion for growth inhibition) in test [12] was determined as 30 µg/mL; in test [15] it was 15 µg/mL; in test [16] it was 15 µg/mL; in test [17], 15 µg/mL; in test [18], 15 µg/mL; in test [19], 15 µg/mL. Further, the MIC in test [21], in test [24] and in test [26] was 15 µg/mL each time.
As to `c1ccc(-c2ccccn2)nc1` [DIPYRIDYL], the MIC in test [12], in test [15], in test [16], in test [17], in [18] and in test [19] was 500 µM each time. For the same compound, the MIC in test [21], in test [24] and in test [26] was 500 µM throughout.
As for `NC[C@H]1O[C@H](O[C@H]2[C@H](O)[C@@H](O[C@H]3O[C@H](CO)[C@@H](O)[C@H](N)[C@H]3O)[C@H](N)C[C@@H]2N)[C@H](O)[C@@H](O)[C@@H]1O` [KANAMYCIN], the MBC amounted to 20 µg/mL (≈ 41.3 µM) in test [9]; 10 µg/mL (≈ 20.6 µM) in [10]; 20 µg/mL (≈ 41.3 µM) in [11]; 20 µg/mL (≈ 41.3 µM) in test [13]; 20 µg/mL (≈ 41.3 µM) in [14]; 20 µg/mL (≈ 41.3 µM) in [20]. For the same compound, the figures for the MBC in test [22], in [23] and in [25] were 10 µg/mL (≈ 20.6 µM), 20 µg/mL (≈ 41.3 µM) and 20 µg/mL (≈ 41.3 µM), respectively. Besides, the minimum inhibitory concentration (MIC) in test [12] amounted to 1.2 µg/mL; in test [15] it was 2.4 µg/mL; in test [16], 0.6 µg/mL; in [17] it was 0.6 µg/mL; in [18] it was 0.6 µg/mL; in [19], 0.6 µg/mL. For the same compound, the MIC in test [21], in test [24] and in test [26] was 0.6 µg/mL each time.
As to `CCn1cc(C(=O)O)c(=O)c2cc(F)c(N3CCNCC3)cc21` [NORFLOXACIN], the “fold change (FC)” value in test [27], in test [29], in test [30], in test [31], in test [32] and in test [33] was 10 each time. In addition, the “fold change (FC)” value in test [35], in [36], in [37] and in [38] was 10 in each case. The MBC was 0.16 µg/mL (≈ 0.501 µM) in test [9]; 0.16 µg/mL (≈ 0.501 µM) in test [10]; 0.32 µg/mL (≈ 1 µM) in [11]; 0.32 µg/mL (≈ 1 µM) in [13]; 0.32 µg/mL (≈ 1 µM) in test [14]; 0.32 µg/mL (≈ 1 µM) in [20]. Besides, the MBC in [22] came out at 0.16 µg/mL (≈ 0.501 µM); in test [23], 0.32 µg/mL (≈ 1 µM); in [25], 0.16 µg/mL (≈ 0.501 µM). Further, the result in test [1], in test [28], in [2], in test [3], in [34] and in test [4] was Active. For the same compound, the MIC came out at 0.08 µg/mL in test [12]; 0.04 µg/mL in [15]; 0.04 µg/mL in test [16]; 0.04 µg/mL in test [17]; 0.04 µg/mL in [18]; 0.04 µg/mL in test [19]. In addition, the MIC in [21], in test [24] and in test [26] was 0.04 µg/mL throughout.
